Reference: BindingDB's records for doi:10.1021/np800732n (National Cancer Institute-Frederick, 2010)
pIC50: −log10 of the molar value.

Molecular target: Transcription factor Jun (Homo sapiens, UniProt P05412)
Experiment: Inhibition of TPA-induced AP1 transfected in HEK293 cells assessed as inhibition of […] reporter activity treated 1 hr before TPA stimulation measured after 18 hrs by luciferase reporter gene assay
Method in brief: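 HEK293 cells were grown in DMEM with 10% FBS at 37 °C and 5% CO2. They were transiently transfected with a luciferase reporter (0.1 µg/well); reporters were AP-1 (four TRE consensus copies from GCN4), NF-κB (five responsive-element copies) or SRE. After 24 h, medium went to DMEM with 0.2% FBS. Cells were pretreated 1 h with compound or DMSO, then given TPA 10 ng/mL for 18 h. Firefly luciferase was read from passive-lysis lysates, TPA alone = 100%, in quadruplicate.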

Transcription factor Jun, sequence (P05412 whole entry): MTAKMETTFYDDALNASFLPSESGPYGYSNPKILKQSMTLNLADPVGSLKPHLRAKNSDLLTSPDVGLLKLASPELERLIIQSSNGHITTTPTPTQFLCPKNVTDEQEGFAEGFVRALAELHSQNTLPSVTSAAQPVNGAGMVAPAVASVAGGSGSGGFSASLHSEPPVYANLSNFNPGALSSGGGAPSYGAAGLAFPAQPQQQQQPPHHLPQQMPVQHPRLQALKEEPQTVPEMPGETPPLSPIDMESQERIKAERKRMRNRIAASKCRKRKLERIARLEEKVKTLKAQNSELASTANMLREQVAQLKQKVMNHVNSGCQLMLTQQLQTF

pIC50	Compound
7.49	CCC(C)C(=O)O[C@H]1C(=O)O[C@@H]2C[C@H]3C(C)CC(=O)C(=O)[C@]3(C)[C@H]3[C@]4(O)OC[C@]32[C@@H]1[C@@H](C)[C@H]4O (stereo partly drawn)
7.15	CC(C)=CC(=O)O[C@@H]1[C@H]2C(C)=C[C@H](O)[C@@H](O)[C@]2(C)[C@H]2[C@]3(O)OC[C@@]24[C@@H]1OC(=O)C[C@H]4[C@@H](C)[C@H]3O [6R-senecionylchaparrin]

Compound	pIC50
CC[C@](C)(O)C(=O)O[C@H]1C(=O)O[C@@H]2C[C@H]3C(C)CC(=O)C(=O)[C@]3(C)[C@H]3[C@@]4(O)OC[C@]32[C@@H]1[C@@H](C)[C@H]4O (stereo partly drawn) [NSC-14975]	7.40
